The structures appear in SMILES notation.

Results on nine compounds are retold here after ChEMBL document CHEMBL1138811, “Synthesis, conformational analysis, and cytotoxicity of conformationally constrained aplidine and tamandarin A analogues incorporating a spirolactam beta-turn mimetic” (J Med Chem, 2004).

Test [1] relates to HT-29. Nature of the test: Concentration required to inhibit growth of human […] cell line by 50% was determined. Type of test: functional, cell-based. The method, boiled down: (§1)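 SRB colorimetric growth assay in A549 lung and HT-29 colon carcinoma cells. Cells seeded at 5 × 10^3 per well in RPMI and attached for 18 h in drug-free medium. Samples added in (3:7) DMSO/H2O for 48–72 h exposure. Cells fixed with cold 50% (w/v) TCA at 4 °C for 60 min, then stained with 0.4% SRB in 1% acetic acid for 10 min. Bound dye solubilised in Tris, OD read at 490 nm.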

Test [2] deals with A549. Nature of the test: Concentration required to inhibit growth of human A549 cell line by 50%. The test is classed as functional, cell-based. The method in brief: as §1

As to `CC[C@H](C)C1NC(=O)[C@@H](NC(=O)[C@@H](CC(C)C)N(C)C(=O)[C@@H]2CCCN2C(=O)C(C)=O)[C@@H](C)OC(=O)[C@H](Cc2ccc(O)cc2)N(C)C(=O)[C@@H]2CCCN2C(=O)[C@H](CC(C)C)NC(=O)[C@@H](C(C)C)OC(=O)C[C@H]1O` (stereo partly drawn) [DEHYDROTAMANDARIN A], the IC50 in test [1] and in test [2] was 0.47 nM each time.

With `C=C(C)C(=O)N1CCCC12CCN([C@H](CC(C)C)C(=O)N[C@@H]1C(=O)NC([C@@H](C)CC)[C@H](O)CC(=O)O[C@H](C(C)C)C(=O)N[C@@H](CC(C)C)C(=O)N3CCC[C@H]3C(=O)N(C)[C@@H](Cc3ccc(O)cc3)C(=O)O[C@@H]1C)C2=O` (stereo partly drawn), the IC50 in test [1] and in test [2] was 93.9 nM each time.

Regarding `CC[C@H](C)C1NC(=O)[C@@H](NC(=O)[C@@H](CC(C)C)N(C)C(=O)[C@@H]2CCCN2C(=O)C(C)O)[C@@H](C)OC(=O)[C@H](Cc2ccc(O)cc2)N(C)C(=O)[C@@H]2CCCN2C(=O)[C@H](CC(C)C)NC(=O)[C@@H](C(C)C)OC(=O)C[C@H]1O` (stereo partly drawn) [TAMANDARIN A], the half-inhibitory concentration (IC50) in test [1] and in test [2] was 0.95 nM in each case.

As to `CC[C@H](C)C1NC(=O)[C@@H](NC(=O)[C@@H](CC(C)C)N2CCC3(CCCN3C(=O)C(C)=O)C2=O)[C@@H](C)OC(=O)[C@H](Cc2ccc(O)cc2)N(C)C(=O)[C@@H]2CCCN2C(=O)[C@H](CC(C)C)NC(=O)[C@@H](C(C)C)OC(=O)C[C@H]1O` (stereo partly drawn), the IC50 in test [1] and in test [2] was 93.8 nM throughout.

`CC[C@H](C)C1NC(=O)[C@@H](NC(=O)[C@@H](CC(C)C)N2CCC3(CCCN3C(=O)C(C)C)C2=O)[C@@H](C)OC(=O)[C@H](Cc2ccc(O)cc2)N(C)C(=O)[C@@H]2CCCN2C(=O)[C@H](CC(C)C)NC(=O)[C@@H](C(C)C)OC(=O)C[C@H]1O` (stereo partly drawn): the IC50 in test [1] and in test [2] was 93.8 nM in each case.

Regarding `CC[C@H](C)C1NC(=O)[C@@H](NC(=O)[C@@H](CC(C)C)N2CCC3(CCCN3C(=O)OC(C)(C)C)C2=O)[C@@H](C)OC(=O)[C@H](Cc2ccc(O)cc2)N(C)C(=O)[C@@H]2CCCN2C(=O)[C@H](CC(C)C)NC(=O)[C@@H](C(C)C)OC(=O)C[C@H]1O` (stereo partly drawn), the IC50 in test [1] and in test [2] was 4.56 nM in each case.

As to `CC[C@H](C)[C@@H]1NC(=O)[C@@H](NC(=O)[C@@H](C)N2CCC3(CCCN3C(=O)C(C)C)C2=O)[C@@H](C)OC(=O)[C@H](Cc2ccc(OC)cc2)N(C)C(=O)[C@@H]2CCCN2C(=O)[C@H](CC(C)C)NC(=O)[C@H](C)C(=O)[C@@H](C(C)C)OC(=O)C[C@H]1O` (stereo partly drawn), the IC50 in test [1] and in test [2] was 89.1 nM throughout.

`CC[C@H](C)[C@@H]1NC(=O)[C@@H](NC(=O)[C@@H](C)N2CCC3(CCCN3C(=O)OC(C)(C)C)C2=O)[C@@H](C)OC(=O)[C@H](Cc2ccc(OC)cc2)N(C)C(=O)[C@@H]2CCCN2C(=O)[C@H](CC(C)C)NC(=O)[C@H](C)C(=O)[C@@H](C(C)C)OC(=O)C[C@H]1O` (stereo partly drawn): the IC50 in test [1] and in test [2] was 8.68 nM in each case.

With `CC[C@H](C)[C@@H]1NC(=O)[C@@H](NC(=O)[C@@H](C)N2CCC3(CCCN3C(=O)C(C)=O)C2=O)[C@@H](C)OC(=O)[C@H](Cc2ccc(OC)cc2)N(C)C(=O)[C@@H]2CCCN2C(=O)[C@H](CC(C)C)NC(=O)[C@H](C)C(=O)[C@@H](C(C)C)OC(=O)C[C@H]1O` (stereo partly drawn), the IC50 (commonly the concentration that gives 50% inhibition) in test [1] was determined as 8.9 nM; in test [2], 8.55 nM.
